We go through five compounds from ChEMBL document CHEMBL1150617, “New and biologically active imidazole alkaloids from two sponges of the genus Leucetta” (2002).

≈ marks a conversion by molar mass, not a printed value. Calls of active or inactive are those of the source. No cut-off for these calls is given here.

Assay [1] has as its system Microbotryum violaceum. Kind of assay: Antifungal activity against Microbotryum violaceum at 50 ug. Type of assay: functional, organism-based. The procedure, abridged: (§1)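 Agar diffusion assay against bacteria (Bacillus megaterium, Escherichia coli), fungi (Microbotryum violaceum, Eurotium repens, Mycotypha microsporum) and the green microalga Chlorella fusca.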
Assay [2] has as its system Mycotypha microspora. The assay is described as follows: Antifungal activity against Mycotypha microspora at 50 ug. Type of assay: functional, organism-based. The essentials: as §1
Assay [3] concerns Aspergillus pseudoglaucus. Kind of assay: Antifungal activity against Eurotium repens at 50 ug. It is filed as functional, organism-based. The essentials:
as §1

In assay [4] the test system is [Chlorella] fusca. The assay is described as follows: Antialgal activity against 'Chlorella' fusca at 50 ug. Type of assay: functional, organism-based. Particulars: Scenedesmus fuscus. The essentials:
as §1

Assay [5] has as its system Escherichia coli. The assay is described as follows: Antibacterial activity against Escherichia coli at 50 ug. Type of assay: functional, organism-based. The essentials: as §1
Assay [6] concerns Priestia megaterium. Kind of assay: Antibacterial activity against Bacillus megaterium at 50 ug. Type of assay: functional, organism-based. The essentials:
as §1

In assay [7] the test system is Huh-7. The assay is described as follows: Cytotoxicity against human HuH7 cells. Type of assay: functional. The procedure, abridged:
(§2)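 Cytotoxicity run to NCI standards on the human tumour lines HM02 (stomach carcinoma), HepG2 (liver carcinoma) and Huh7 (liver carcinoma with mutated p53).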

The test system of assay [8] is HepG2. The assay is described as follows: Cytotoxicity against human HepG2 cells. It is filed as functional. The essentials: as §2
The nature of assay [9]: Cytotoxicity against human HM02 cells. Type of assay: functional. The procedure, abridged: as §2

For the compound `COc1ccc(Cc2[nH]c(=N)n(C)c2Cc2ccc(O)cc2)cc1`, the outcome in assay [1], in assay [2], in [3], in assay [4], in assay [5] and in assay [6] was inactive.
As usually defined, the GI50 is the concentration giving 50% growth inhibition. A low value points to greater sensitivity of the cells. As to `COc1ccc(Cn2cc(Cc3ccc(OC)c(OC)c3)nc2N)cc1` [ISONAAMINE C], the values for the GI50 in assay [7], in assay [8] and in assay [9] were 2.1 µg/mL (≈ 5.94 µM), 2.2 µg/mL (≈ 6.22 µM) and 5.3 µg/mL (≈ 15 µM), respectively. For the same compound, the result in [1], in assay [2], in [3], in assay [4], in [5] and in [6] was inactive.
`COc1ccc(Cc2[nH]c(=N)n(C)c2Cc2cc(O)c(OC)c(O)c2)cc1`: the outcome in [1], in assay [2], in [3], in [4], in assay [5] and in assay [6] was inactive.
With `COc1ccc(Cn2cc(Cc3ccc(OC)c(OC)c3)nc2/N=C2/NC(=O)N(C)C2=O)cc1` [ISONAAMIDINE E], the GI50 in assay [7] came out at 1.3 µg/mL (≈ 2.8 µM); in assay [8], 7 µg/mL (≈ 15.1 µM); in [9], 7 µg/mL (≈ 15.1 µM). The result in assay [1], in [2], in assay [3], in [4], in [5] and in assay [6] was inactive.
On to `COc1ccc(Cc2cn(Cc3ccc(O)cc3)c(=N)n2C)cc1`, for which the result in assay [1], in assay [2], in assay [3], in assay [4], in assay [5] and in assay [6] was inactive.
